Test system: human sural nerve
Assay type: binding
Details: topical 100 µM on human nerve sections from multiple patients
In short: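 Human peripheral nerve from nerve-resection patients, cut as 10 µm unfixed sections, humidified 30 min. Test compound in 0.5X HBSS applied topically and incubated 30 min in a humidified chamber. Carboxyfluorescein served as the free-dye control. Sections were washed twice with 0.5X HBSS and once with PBS, then coverslipped and imaged at once on a dissecting scope or confocal (488 nm excitation, 515/25 nm emission, 10x air objective).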

carboxyfluorescein
binding of free dye control to human nerve: only weak non-specific binding

Source: paper PMC6096382 (Theranostics, 2018)
